Reference: ChEMBL document CHEMBL5058577, “EUbOPEN Chemogenomics Library 2 (Multiplex)” (2022)

Test system: U2OS
Test: Multiplex assay against U2OS
Format: toxicity, cell-based
Settings: human
In short: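 Values for tubulin, mitochondrial-mass and membrane-permeability phenotypes are per cents of cells with healthy nuclei. These cells were identified by CellPathfinder machine-learning gating of live cells that had been stained at seeding with Hoechst33342, BioTracker Green Microtubule Cytoskeleton Dye, MitoTracker Red and Annexin V Alexa Fluor 680 and imaged on a CQ1 microscope at 37°C and 5% CO2 after compound addition. The gating first set Hoechst high-intensity objects apart from normal cells, then split normal cells into healthy, pyknosed or fragmented nuclei, and pyknosed cells into mitotic or apoptotic.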

[1] = 12 h, 1 µM, compound concentration 1 uM, replicate 1
[2] = 12 h, 1 µM, compound concentration 1 uM, replicate 2
[3] = 12 h, 10 µM, compound concentration 10 uM, replicate 1
[4] = 12 h, 10 µM, compound concentration 10 uM, replicate 2
[5] = 24 h, 1 µM, compound concentration 1 uM, replicate 1
[6] = 24 h, 1 µM, compound concentration 1 uM, replicate 2
[7] = 24 h, 10 µM, compound concentration 10 uM, replicate 1
[8] = 24 h, 10 µM, compound concentration 10 uM, replicate 2
[9] = 48 h, 1 µM, compound concentration 1 uM, replicate 1
[10] = 48 h, 1 µM, compound concentration 1 uM, replicate 2
[11] = 48 h, 10 µM, compound concentration 10 uM, replicate 1
[12] = 48 h, 10 µM, compound concentration 10 uM, replicate 2

For Cc1c(CC(=O)O)c2cccnc2n1Cc1ccc(S(C)(=O)=O)cc1C(F)(F)F [FEVIPIPRANT], the “Population Apoptotic (%)” value [1] was 80%, the “Population Fragmented Nuclei (%)” value [1] was 25% and the “Population Healthy Nuclei (%)” value [1] was 64%. For the same compound, the “Population Hoechst High Intensity Objects (%)” value [1] was 1%, the “Population Membrane Permeable-Phenotype (%)” value [1] was 2% and the “Population Mitochondria Different-Phenotype (%)” value [1] was 2%. The “Population Mitotic Cells (%)” value [1] was 19%, the “Population Normal (%)” value [1] was 98% and the “Population Pyknosed Nuclei (%)” value [1] was 9%. For the same compound, the “Population Tubulin-Different-Phenotype (%)” value [1] was 0%, the “Total Cell Count” value [1] was 224 and the “Population Apoptotic (%)” value [2] was 50%. The “Population Fragmented Nuclei (%)” value [2] was 22%, the “Population Healthy Nuclei (%)” value [2] was 72% and the “Population Membrane Permeable-Phenotype (%)” value [2] was 8%. For the same compound, the “Population Mitochondria Different-Phenotype (%)” value [2] was 1%, the “Population Mitotic Cells (%)” value [2] was 50% and the “Population Pyknosed Nuclei (%)” value [2] was 5%. For the same compound, the “Population Tubulin-Different-Phenotype (%)” value [2] was 9%, the “Total Cell Count” value [2] was 118 and the “Population Apoptotic (%)” value [3] was 90%. For the same compound, the “Population Fragmented Nuclei (%)” value [3] was 27%, the “Population Healthy Nuclei (%)” value [3] was 65% and the “Population Hoechst High Intensity Objects (%)” value [3] was 2%. The “Population Membrane Permeable-Phenotype (%)” value [3] was 3%, the “Population Mitochondria Different-Phenotype (%)” value [3] was 0% and the “Population Mitotic Cells (%)” value [3] was 9%. The “Population Normal (%)” value [3] was 97%, the “Population Pyknosed Nuclei (%)” value [3] was 7% and the “Population Tubulin-Different-Phenotype (%)” value [3] was 1%. The “Total Cell Count” value [3] was 287, the “Population Apoptotic (%)” value [4] was 100% and the “Population Fragmented Nuclei (%)” value [4] was 22%. The “Population Healthy Nuclei (%)” value [4] was 73%, the “Population Hoechst High Intensity Objects (%)” value [4] was 0% and the “Population Membrane Permeable-Phenotype (%)” value [4] was 8%. The “Population Mitochondria Different-Phenotype (%)” value [4] was 3%, the “Population Mitotic Cells (%)” value [4] was 0% and the “Population Normal (%)” value [4] was 99%. For the same compound, the “Population Pyknosed Nuclei (%)” value [4] was 3%, the “Population Tubulin-Different-Phenotype (%)” value [4] was 4% and the “Total Cell Count” value [4] was 116. For the same compound, the “Population Apoptotic (%)” value [5] was 80%, the “Population Fragmented Nuclei (%)” value [5] was 20% and the “Population Healthy Nuclei (%)” value [5] was 71%. For the same compound, the “Population Hoechst High Intensity Objects (%)” value [5] was 2%, the “Population Membrane Permeable-Phenotype (%)” value [5] was 1% and the “Population Mitochondria Different-Phenotype (%)” value [5] was 3%. The “Population Mitotic Cells (%)” value [5] was 20%, the “Population Normal (%)” value [5] was 97% and the “Population Pyknosed Nuclei (%)” value [5] was 8%. The “Population Tubulin-Different-Phenotype (%)” value [5] was 1%, the “Total Cell Count” value [5] was 256 and the “Population Apoptotic (%)” value [6] was 66%. The “Population Fragmented Nuclei (%)” value [6] was 17%, the “Population Healthy Nuclei (%)” value [6] was 74% and the “Population Hoechst High Intensity Objects (%)” value [6] was 0%. For the same compound, the “Population Membrane Permeable-Phenotype (%)” value [6] was 9%, the “Population Mitochondria Different-Phenotype (%)” value [6] was 0% and the “Population Mitotic Cells (%)” value [6] was 33%. For the same compound, the “Population Normal (%)” value [6] was 100%, the “Population Tubulin-Different-Phenotype (%)” value [6] was 10% and the “Total Cell Count” value [6] was 145. The “Population Apoptotic (%)” value [7] was 96%, the “Population Fragmented Nuclei (%)” value [7] was 20% and the “Population Healthy Nuclei (%)” value [7] was 70%. For the same compound, the “Population Hoechst High Intensity Objects (%)” value [7] was 0%, the “Population Membrane Permeable-Phenotype (%)” value [7] was 5% and the “Population Mitochondria Different-Phenotype (%)” value [7] was 3%. The “Population Mitotic Cells (%)” value [7] was 3%, the “Population Normal (%)” value [7] was 99% and the “Population Pyknosed Nuclei (%)” value [7] was 8%. For the same compound, the “Population Tubulin-Different-Phenotype (%)” value [7] was 3%, the “Total Cell Count” value [7] was 326 and the “Population Apoptotic (%)” value [8] was 100%. For the same compound, the “Population Fragmented Nuclei (%)” value [8] was 12%, the “Population Healthy Nuclei (%)” value [8] was 78% and the “Population Hoechst High Intensity Objects (%)” value [8] was 1%. The “Population Membrane Permeable-Phenotype (%)” value [8] was 8%, the “Population Mitochondria Different-Phenotype (%)” value [8] was 2% and the “Population Mitotic Cells (%)” value [8] was 0%. The “Population Normal (%)” value [8] was 98%, the “Total Cell Count” value [8] was 119 and the “Population Apoptotic (%)” value [9] was 65%. The “Population Fragmented Nuclei (%)” value [9] was 18%, the “Population Healthy Nuclei (%)” value [9] was 71% and the “Population Hoechst High Intensity Objects (%)” value [9] was 2%. For the same compound, the “Population Membrane Permeable-Phenotype (%)” value [9] was 4%, the “Population Mitochondria Different-Phenotype (%)” value [9] was 3% and the “Population Mitotic Cells (%)” value [9] was 34%. The “Population Normal (%)” value [9] was 97%, the “Population Pyknosed Nuclei (%)” value [9] was 10% and the “Population Tubulin-Different-Phenotype (%)” value [9] was 2%. The “Total Cell Count” value [9] was 379, the “Population Apoptotic (%)” value [10] was 90% and the “Population Fragmented Nuclei (%)” value [10] was 20%. The “Population Healthy Nuclei (%)” value [10] was 67%, the “Population Membrane Permeable-Phenotype (%)” value [10] was 8% and the “Population Mitochondria Different-Phenotype (%)” value [10] was 5%. For the same compound, the “Population Mitotic Cells (%)” value [10] was 9%, the “Population Pyknosed Nuclei (%)” value [10] was 12% and the “Population Tubulin-Different-Phenotype (%)” value [10] was 9%. The “Total Cell Count” value [10] was 187, the “Population Apoptotic (%)” value [11] was 91% and the “Population Fragmented Nuclei (%)” value [11] was 17%. For the same compound, the “Population Healthy Nuclei (%)” value [11] was 73%, the “Population Hoechst High Intensity Objects (%)” value [11] was 1% and the “Population Membrane Permeable-Phenotype (%)” value [11] was 4%. The “Population Mitochondria Different-Phenotype (%)” value [11] was 3%, the “Population Mitotic Cells (%)” value [11] was 8% and the “Population Normal (%)” value [11] was 98%. The “Population Pyknosed Nuclei (%)” value [11] was 8%, the “Population Tubulin-Different-Phenotype (%)” value [11] was 3% and the “Total Cell Count” value [11] was 408. The “Population Apoptotic (%)” value [12] was 100%, the “Population Fragmented Nuclei (%)” value [12] was 15% and the “Population Healthy Nuclei (%)” value [12] was 76%. For the same compound, the “Population Hoechst High Intensity Objects (%)” value [12] was 3%, the “Population Membrane Permeable-Phenotype (%)” value [12] was 5% and the “Population Mitochondria Different-Phenotype (%)” value [12] was 1%. For the same compound, the “Population Mitotic Cells (%)” value [12] was 0%, the “Population Normal (%)” value [12] was 96% and the “Total Cell Count” value [12] was 158.
